Assay outcomes as filed in PubChem BioAssay.
Many of the other results were omitted from the sample, so hits are more common in it than they were.
UPR XBP1 act = activators of adaptive XBP1 UPR arm, primary screen, cell-based, CHO-XBP1 luciferase reporter, luminescence, uHTS | hit rate 0.33% among 330,000 | activation, % at 20 µM | IRE1-XBP1 UPR activation; percent of tunicamycin response, DMSO as zero;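 active means versus positive control, 20 µM dose yields 30% or more activation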;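 further: 100% = tunicamycin at 10 µg/mL and 0% = DMSO only wells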
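Material: CHO cell line with stable XBP1 luciferase reporter; buffer or medium: F12 medium containing 10% fetal bovine serum; compound: single point, 20 µM final compound, 1% DMSO; incubation: 6 h treatment, 37 °C; measured by: glow luminescence from Steady-Glo reagent; evaluation: activation, % of tunicamycin; control set: tunicamycin high, DMSO low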
Jurkat NFkB inh = inhibitors of induced NF-kB luciferase reporter, primary screen, TCR NF-kB activation inhibitor project, cell-based, luminescence, uHTS. Jurkat, PMA/ionomycin-induced NF-kB luciferase reporter. inhibition, % at 4 µM. hit rate 0.53% among 330,000; in the data active means inhibition above about 50%
CHOP UPR activ = activators of apoptotic CHOP UPR arm, primary screen, cell-based, CHO-CHOP luciferase reporter, luminescence, uHTS. hit rate 0.34% among 330,000. AID 449763, 2010. UPR activation; percent of tunicamycin response over DMSO baseline. activation, % at 10 µM;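 active means at 10 µM dose, activation of 40% or more, normalized to positive control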;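 further: 100% = tunicamycin at 10 µg/mL and 0% = DMSO alone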
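Dosing – one dose, 10 µM in 0.5% DMSO · System – CHO-CHOP cells, stable luciferase reporter of PERK-eIF2a-CHOP signalling · Input – 500 cells/well · Control set – tunicamycin 10 µg/mL final as positive, DMSO-only wells as negative · Timing – 6 h compound treatment, 37 °C · Measure – % activation vs tunicamycin · Technique – luminescence read with Steady-Glo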
697 NFkB inh = inhibitors of PMA/ionomycin-induced NF-kB reporter, 697 cells, primary screen, B-cell NF-kB inhibitor project, cell-based, luminescence, uHTS | 697 B-cell NF-kB luciferase reporter, 16 h | AID 435022, 2010 | inhibition, % at 4 µM | hit rate 0.33% among 330,000; in the data active means inhibition above about 35%
CHOP inhibitor = inhibitors of CHOP promoter induction, primary screen, cell-based, unfolded protein response, luciferase reporter; CHO-K1 CHOP-promoter luciferase, tunicamycin-induced, 15-18 h; inhibition, % at 10 µM; hit rate 3.8% among 220,000; AID 2732, 2010;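 active means compounds that reduced the stress-induced luciferase reporter signal by more than about 70% of percent inhibition, limit read from the data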;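 further: 0% = tunicamycin plus vehicle and 100% = wells without tunicamycin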
The depositor's hits bear a star; · = not tested or not shown; ! = not active in a repeat.

SMILES	UPR XBP1 act	Jurkat NFkB inh	CHOP UPR activ	697 NFkB inh	CHOP inhibitor
CCCCNC(=O)C(=O)N/N=C/c1cccc(Br)c1	2	6	0	34	71*
O=c1ccc2cc(S(=O)(=O)N3CCN(c4ccccc4)CC3)ccc2[nH]1	2	-7	-3	-4	·
O=[N+]([O-])c1cccc(C2NCC(c3ccccc3Cl)c3c2[nH]c2ccccc32)c1 (centres undefined)	-3	-12	0	-9	85*
Nc1ccccc1Nc1cc(-c2cccc(Cl)c2)nn1-c1ccccc1	-1	-4	4	-73	86*
O=C(CCc1ccccc1)NNC(=O)COc1ccccc1Cl	3	12	1	1	·
O=C(Nc1ccccc1)Nc1nnc(SCc2ccc(Cl)cc2)s1	-2	-6	0	-8	90*
COc1cccc(N(C(=O)c2sc(C)nc2C)C(C(=O)NCC2CCCO2)c2ccccc2)c1 (centres undefined)	-2	0	0	15	·
N#C/C(=C(/O)COC(=O)CSc1ccc2ccccc2c1)c1nc2ccccc2[nH]1	1	30	-1	-22	92*
CCOC(=O)N=Nc1c(O)n(Cc2ccccc2)c2ccccc12	3	-11	1	-36	80*
Cc1ccccc1OCC(=O)Nc1ccc([N+](=O)[O-])cc1	-1	-6	3	14	·
Cc1ccccc1OCC(=O)N/N=C/c1cn(Cc2ccccc2)c2ccccc12	-1	14	2	-3	73*
COc1ccc(/C=C2\SC(N3CCCCC3)=NC2=O)cc1OC	5	-13	5	-1	·
C=CCS/C(N)=N\N=C\c1c(O)ccc2ccccc12	0	-89	7	-65	-24
Cc1cc(C(=O)COC(=O)c2ccc[nH]c2=O)c(C)n1-c1ccccc1	-8	-30	-3	-63	70*
Cc1ccc(Sc2nc3c(c(=O)[nH]c(=O)n3C)n2CCc2ccccc2)cc1	0	2	2	14	95*
Cc1ccc(-c2csc3nc(CSc4nnc(-c5ccc(Cl)cc5)n4C)[nH]c(=O)c23)cc1	0	10	-1	-18	52
CC(=O)c1ccc(NC(=O)COC(=O)c2c3c(nc4ccccc24)/C(=C\c2cccs2)CCC3)cc1	-4	12	5	2	77*
CCOC(=O)C1CCCN(/C=C2\SC(=S)N(CC)C2=O)C1 (centres undefined)	-1	-7	0	12	1
CCOc1ccccc1NC(=O)COC(=O)C(Cc1ccccc1)NC(=O)c1ccco1 (centres undefined)	2	9	0	3	·
COc1ccc(-c2nc(CS(=O)CC(=O)NCc3ccco3)c(C)o2)cc1 (centres undefined)	1	17	-1	9	23
CCn1cc(C(=O)O)c(=O)c2cnc(N3CCN(C(=S)Nc4ccc(F)cc4)CC3)nc21	-2	7	-2	8	-50
CCCSc1nc2c3c(sc2c(=O)[nH]1)CC(C)(CC)OC3 (centres undefined)	-2	-12	2	4	-12
Cc1cc(Br)ccc1SCC(=O)OC/C(O)=C(\C#N)c1nc2ccccc2[nH]1	0	39	1	-2	101*
CCCN1Cc2cccc(C(=O)Nc3ccc4c(c3)OCCO4)c2C1=O	-1	-16	-1	2	78*
C=CCCc1ccc(C#N)c(SCc2c(C(=O)OCC)c3cc(OC(C)=O)c(Br)cc3n2C)n1	-3	18	6	-7	72*
SMILES	UPR XBP1 act	Jurkat NFkB inh	CHOP UPR activ	697 NFkB inh	CHOP inhibitor
O=C(Nc1ccc(Cl)c(C(F)(F)F)c1)[C@@H]1CC=C[C@@H]2CCN(Cc3ccc(Cl)c(Cl)c3)C(=O)[C@@H]21	4	-2	1	9	·
Cc1nc2ccccc2c2oc(C(=O)NCC3COc4ccccc4O3)cc12 (centres undefined)	0	16	-1	-23	73*
Nc1nonc1C(=O)NCCNCc1cc(Br)ccc1OCc1ccc(F)cc1	-3	16	3	-18	62
COc1ccc(NC(=O)CCNS(=O)(=O)c2ccc(C)c(C)c2)cc1OC	-1	1	0	18	·
O=C(CSc1nc2c(cnn2-c2ccccc2)c(=O)[nH]1)c1ccc(Cl)cc1	-2	0	-1	3	92*
Cc1csc(NC(=O)CSc2nnc(NC(=O)COc3ccc(Cl)cc3)s2)n1	0	-16	8	9	93*
COC(=O)c1c(NC(NC(=O)CC(C)C)C(Cl)(Cl)Cl)sc2c1CCC2 (centres undefined)	-2	6	1	6	91*
CCOC(=O)c1c(NC(=S)Nc2ccc(F)cc2)sc2c1CCC2	0	-7	-2	15	74*
Cc1nc(-c2ccc(C(=O)Nc3cc(S(N)(=O)=O)ccc3C)cc2)cs1	-2	-26	4	-37	·
CCOC(=O)/C(=C/c1ccc(OC(=O)c2ccncc2)cc1)C(C)=O	1	-5	0	15	-37
c1ccc(OCc2nc(-c3ccncc3)no2)cc1	4	-25	7	-26	-5
C/C(=N/Nc1ccc([N+](=O)[O-])cc1)c1ccc(C)cc1C	2	-32	2	-9	94*
COc1ccccc1N1CCN(C(=O)NCc2ccc(Cl)cc2)CC1	-1	20	2	-2	·
CCc1nc2ccc(C(=O)NCCc3ccccc3OC)cc2nc1CC	2	21	2	1	·
CC(OC(=O)c1nc(Cl)ccc1Cl)C(=O)Nc1ccccc1F (centres undefined)	0	-10	0	-2	·
CC(Nc1cc(N2CCOCC2)ccc1[N+](=O)[O-])c1ccccc1 (centres undefined)	2	0	-2	-9	73*
O=C(COC(=O)CNC(=O)c1ccc(Cl)cc1Cl)NCc1ccco1	-2	20	0	1	·
COc1ccc(C(=O)OC(C(=O)c2ccccc2)c2ccccc2)cc1 (centres undefined)	-2	2	-2	31	72*
COc1ccc(N2C(=O)CN=C2Nc2nc(C)cc(C)n2)cc1OC	-1	2	-2	18	-11
COc1cc(/C=C/C(=O)OC(C)C(=O)Nc2c(C)n(C)n(-c3ccccc3)c2=O)ccc1OCC#N (centres undefined)	-1	5	-2	0	4
Cn1c(=O)n(C)c2cc([N+](=O)[O-])c(N3CCN(S(=O)(=O)c4ccc(C(C)(C)C)cc4)CC3)cc21	4	31	14	-28	75*
COc1ccc(C2(C)NC(=O)N(CC(=O)Nc3ccc(-c4nc5ccc(C)cc5s4)cc3)C2=O)cc1 (centres undefined)	-2	-81	0	-104	71*
Cn1/c(=N/N=C/c2ccc([N+](=O)[O-])cc2)sc2ccccc21	·	·	·	·	-19
